# Results published in ChEMBL document CHEMBL5634197, “Structural Evaluations of a Selective Human STINGA230 Agonist and Its Use in Macrophage Immunotherapies” (ACS Med Chem Lett, 2024).
# pEC50: −log10 of the molar value. Activity calls are given as the source filed them. The calls are words filed in the database; no cut-off is given here.
# What was measured:
# [1] = Agonist activity at N-terminal his/SUMO tagged STING A230 in human THP-1 cells transfected with ISRE reporter assessed as increase in cGAMP-induced ISRE activation incubated for 48 hrs by luminescence based analysis; assay type: cell-based; conditions: for EC50: thp-1; for pEC50: Homo sapiens, THP-1, 48 h, read-out: EC50
# THP-1 [2] = assay: Upregulation of MX1 expression in human THP-1 cells at 50 uM measured after 6 hrs by RT-qPCR analysis; assay type: functional, cell-based
# Method in brief: (§1)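 THP-1 cells, which carry homozygous STING HAQ, were treated for 6 h with vehicle or the agonist at 50 μM. Cells were then harvested, and MX1 and OAS1 expression was measured by RT-qPCR.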
# THP-1 [3] = assay: Upregulation of OAS1 expression in human THP-1 cells at 50 uM measured after 6 hrs by RT-qPCR analysis; assay type: functional, cell-based; method in brief: as §1
# Macrophage [4] = assay: Upregulation of MX1 expression in human Primary macrophage measured after 6 hrs by RT-qPCR analysis; assay type: functional, cell-based
# Method in brief: (§2)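 CD14+ monocytes from 3 healthy donors with STING G230 alleles were differentiated into macrophages with M-CSF. Cells were transduced with FG12-EF1p-EGFRt-p2A-STINGA230 lentivirus, mock-transduced or left untransduced. Three days after transduction they were stimulated for 6 h with DMSO vehicle or the agonist, and MX1 and IRF7 expression was measured by RT-qPCR.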
# Macrophage [5] = assay: Upregulation of IRF7 expression in human Primary macrophage measured after 6 hrs by RT-qPCR analysis; assay type: functional, cell-based; method in brief: as §2
# [6] = Upregulation of MX1 expression in human Primary macrophage transduced with lentivirus FG12-EFlp-EGFRt-p2A-STING A230 assessed as fold change measured after 6 hrs by RT-qPCR analysis; assay type: functional; method in brief: as §2
# [7] = Upregulation of IRF7 expression in human Primary macrophage transduced with lentivirus FG12-EFlp-EGFRt-p2A-STING A230 assessed as fold change measured after 6 hrs by RT-qPCR analysis; assay type: functional; method in brief: as §2
# PBMC = assay: Induction of MX1 gene expression in human PBMC cells harbouring STING A230 allele at 50 uM measured after 6 hrs by RT-qPCR analysis; assay type: functional, cell-based
# Method in brief: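 Primary PBMCs from 15 independent healthy donors were exposed to 50 μM agonist for 6 h. The 2′,3′-cGAMP comparator was given at 1 μg/mL. Cells were then harvested, and MX1 expression was measured by RT-qPCR. Values come from the donor carrying the STINGA230 allele.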
SMILES,EC50 [1],other results
COC(=O)Cc1nnc2c3c(C)c(C)sc3ncn12,Not Active,
COC(=O)CSc1nnc2c3c(C)c(Br)sc3ncn12,,pEC50 [1]: 4.94
COC(=O)CSc1nnc2c3ccsc3ncn12,Not Active,
COC(=O)COc1nnc2c3c(C)c(C)sc3ncn12,Not Active,
COC(=O)CCSc1nnc2c3c(C)c(C)sc3ncn12,Not Active,
Cc1sc2ncn3c(Sc4nnn[nH]4)nnc3c2c1C,Not Active,
COC(=O)CSc1nnc2c3c4c(sc3ncn12)CCCC4,Not Active,
COCc1sc2ncn3c(SCC(=O)OC)nnc3c2c1C,,pEC50 [1]: 4.63
Cc1sc2ncn3c(SCC(=O)OC(C)C)nnc3c2c1C,,pEC50 [1]: 4.87
COC(=O)CSc1ncc2c3c(C)c(C)sc3ncn12,Not Active,
COC(=O)C[S+]([O-])c1nnc2c3c(C)c(C)sc3ncn12 (configuration not stated),Not Active,
COC(=O)CNC(=O)n1cnc2sc(C)c(C)c2c1=O,Not Active,
COC(=O)CSc1nnc2c3cc(OC)c(OC)cc3ncn12,Not Active,
CCOC(=O)CSc1nnc2c3c(C)c(C)sc3ncn12,,pEC50 [1]: 5.06
COC(=O)CCc1nnc2c3c(C)c(C)sc3ncn12,Not Active,
COC(=O)CSc1nnc2c3c(C)c(C)n(C)c3ncn12,Not Active,
Cc1sc2ncn3c(SCC(=O)OC(C)(C)C)nnc3c2c1C,Not Active,
COCc1c(C)sc2ncn3c(SCC(=O)OC)nnc3c12,Not Active,
COC(=O)CSc1nnc2c3c(C)c(C)sc3ccn12,Not Active,
Cc1sc2ncn3c(SC4CCOC4=O)nnc3c2c1C (configuration not stated),Not Active,
CCc1cc2c(ncn3c(SCC(=O)OC)nnc23)s1,,pEC50 [1]: 5.16
COC(=O)CSc1nnc2c3c4c(sc3ncn12)CCC4,,pEC50 [1]: 5.14
COC(=O)CSc1nnc2c3c(C)c(C)oc3ncn12,Not Active,
COC(=O)CSc1nnc2c3c(C)c(C)sc3nc(C)n12,Not Active,
COC(=O)CSc1nnc2c3c(C)c(C)sc3ncn12,,pEC50 [1]: 5.24; Activity (THP-1 [2]): Active; Activity (THP-1 [3]): Active; Activity (Macrophage [4]): inactive; Activity (Macrophage [5]): inactive; fold change (FC) [6]: 10; fold change (FC) [7]: 5; Activity (PBMC): Active
